Measurements: ChEMBL document CHEMBL3797143, “Novel S1P1 receptor agonists - Part 5: From amino-to alkoxy-pyridines” (Eur J Med Chem, 2016)
Active and inactive are the calls of the source. No cut-off for these calls is given here.

Experiments:
Rattus norvegicus [1] = experiment: Decrease in peripheral blood lymphocyte count in Wistar rat at 10 mg/kg administered via oral gavage measured after 6 hrs; assay type: functional; parameters: scale not given: the % may be the effect or the level left
Outline: (§1)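 Male Wistar rats (RccHan:WIST) were given 10 mg/kg orally by gavage in vehicle containing 5% DMSO. Blood drawn by sublingual vein puncture under isoflurane before dosing and at the listed times after dosing. Lymphocytes counted on a haematology analyser. Results are % change from baseline, mean of 6-8 animals.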

Rattus norvegicus [2] = experiment: Decrease in peripheral blood lymphocyte count in Wistar rat at 10 mg/kg administered via oral gavage measured after 96 hrs; assay type: functional; outline: as §1
[3] = target: Sphingosine 1-phosphate receptor 1 (Homo sapiens, UniProt P21453); experiment: Agonist activity at human recombinant S1PR1 expressed in CHO cell membranes incubated for 30 mins by [35S]GTPgammaS binding assay in presence of GDP; assay type: functional
Chain of Sphingosine 1-phosphate receptor 1 (P21453 whole entry): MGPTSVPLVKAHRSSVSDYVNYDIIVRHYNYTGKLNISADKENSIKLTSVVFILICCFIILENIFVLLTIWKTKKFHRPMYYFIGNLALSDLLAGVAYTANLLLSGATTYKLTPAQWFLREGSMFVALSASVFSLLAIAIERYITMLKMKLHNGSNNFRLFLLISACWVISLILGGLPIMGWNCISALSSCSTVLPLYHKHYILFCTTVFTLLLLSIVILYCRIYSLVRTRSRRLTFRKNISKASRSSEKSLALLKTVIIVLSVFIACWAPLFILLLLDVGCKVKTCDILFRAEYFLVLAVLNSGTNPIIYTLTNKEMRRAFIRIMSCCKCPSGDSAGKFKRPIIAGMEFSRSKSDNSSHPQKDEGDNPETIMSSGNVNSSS
Outline: (§2)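 Membranes from CHO cells expressing recombinant human S1P1 or S1P3. Compounds were preincubated with membranes for 30 min at room temperature. Reaction stopped by filtration, membrane-bound 35S-GTPγS counted. Geometric mean of ≥3 independent runs.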

[4] = target: Sphingosine 1-phosphate receptor 3 (Homo sapiens, UniProt Q99500); experiment: Agonist activity at human recombinant S1PR3 expressed in CHO cell membranes incubated for 30 mins by [35S]GTPgammaS binding assay in presence of GDP; assay type: functional; outline: as §2
Chain of Sphingosine 1-phosphate receptor 3 (Q99500 whole entry): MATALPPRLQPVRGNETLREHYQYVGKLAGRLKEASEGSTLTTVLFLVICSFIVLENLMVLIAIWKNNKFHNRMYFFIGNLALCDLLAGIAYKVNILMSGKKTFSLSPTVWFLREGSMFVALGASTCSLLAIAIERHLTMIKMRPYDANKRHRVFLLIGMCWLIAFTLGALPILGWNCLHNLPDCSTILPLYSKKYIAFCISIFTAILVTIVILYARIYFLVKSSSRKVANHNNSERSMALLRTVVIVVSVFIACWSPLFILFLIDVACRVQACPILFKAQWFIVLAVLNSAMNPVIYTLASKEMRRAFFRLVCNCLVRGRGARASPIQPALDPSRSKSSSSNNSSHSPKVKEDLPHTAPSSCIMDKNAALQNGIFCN

Rattus norvegicus [5] = experiment: Decrease in peripheral blood lymphocyte count in Wistar rat at 10 mg/kg administered via oral gavage measured after 24 hrs; assay type: functional; parameters: scale not given: the % may be the effect or the level left; outline: as §1
Rattus norvegicus [6] = experiment: Decrease in peripheral blood lymphocyte count in Wistar rat at 10 mg/kg administered via oral gavage measured after 3 hrs; assay type: functional; parameters: scale not given: the % may be the effect or the level left; outline: as §1
Rattus norvegicus [7] = experiment: Time duration of maximum lymphocyte count reduction in Wistar rat at 10 mg/kg administered via oral gavage; assay type: functional
Outline: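 Duration of action is the latest sampling time at which maximal lymphocyte-count reduction was still seen. Male Wistar rats received 10 mg/kg orally, and blood lymphocytes were counted before dosing and at 3, 6 and 24 h (later times in some cases). Mean of 6-8 animals.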

[8] = Phototoxicity in Balb/c mouse 3T3 clone A31 cells assessed as AUC of UV spectra between 310 and 350 nm normalized to compound concentration at 0.05 to 100 uM preincubated for 1 hr followed by UVA irradiation measured after 24 hrs by neutral red uptake assay relative to control; assay type: functional
[9] = Plasma concentration in Wistar rat at 10 mg/kg administered via oral gavage measured after 3 hrs by LC-MS/MS analysis; assay type: ADME, organism-based
Outline: (§3)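 Male Wistar rats received 10 mg/kg orally by gavage. Blood was drawn at the listed times into EDTA tubes, and plasma was prepared by centrifugation at 3000 g for 10 min at 4 °C. Limit of quantification 3 nM.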

[10] = Half life in Wistar rat at 10 mg/kg administered via oral gavage by LC-MS/MS analysis; assay type: ADME, organism-based; conditions: in vivo
Outline: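 Oral half-life was calculated from plasma concentrations measured in the lymphocyte-count study, in which male Wistar rats received 10 mg/kg orally. Plasma was prepared from EDTA blood by centrifugation at 3000 g for 10 min at 4 °C.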

[11] = Plasma concentration in Wistar rat at 10 mg/kg administered via oral gavage measured after 24 hrs by LC-MS/MS analysis; assay type: ADME, organism-based; outline: as §3
[12] = Phototoxicity in Balb/c mouse 3T3 clone A31 cells assessed as inhibition of cell viability measured as photo irritancy factor at 0.05 to 100 uM preincubated for 1 hr followed by UVA irradiation measured after 24 hrs by neutral red uptake assay relative to control; assay type: functional
[13] = Plasma concentration in Wistar rat at 10 mg/kg administered via oral gavage measured after 6 hrs by LC-MS/MS analysis; assay type: ADME, organism-based; outline: as §3
Rattus norvegicus [14] = experiment: Decrease in peripheral blood lymphocyte count in Wistar rat at 10 mg/kg administered via oral gavage measured after 72 hrs; assay type: functional; parameters: scale not given: the % may be the effect or the level left; outline: as §1

Structure (SMILES)	Activity (Rattus norvegicus [1])	Activity (Rattus norvegicus [2])	EC50 [3]	EC50 [4]	Activity (Rattus norvegicus [5])	Activity (Rattus norvegicus [6])	Time (Rattus norvegicus [7])	Ratio [8]	concentration at 3 h [9]	half-life [10]	concentration at 24 h [11]	Ratio [12]	concentration at 6 h [13]	Activity (Rattus norvegicus [14])
CCc1cc(-c2nc(-c3cc(C)c(OC[C@@H](O)CNC(=O)CO)c(CC)c3)no2)cc(OC2CCCC2)n1	71%	Active	1.1 nM	50 nM	76%	64%	24 h							
CCc1cc(-c2noc(-c3cc(C)cc(OC4CCCC4)n3)n2)cc(C)c1OC[C@@H](O)CNC(=O)CO	58%		1 nM	930 nM	-18%	51%	6 h	0.1	1610 nM	4 h	39 nM	2	890 nM	
CCc1cc(-c2noc(-c3cc(OC)nc(-c4ccccc4)c3)n2)cc(C)c1OC[C@@H](O)CNC(=O)CO			28 nM	1600 nM										
CCc1cc(-c2nnc(-c3cc(C)nc(CC(C)C)c3)o2)cc(C)c1OC[C@@H](O)CNC(=O)CO												1.1		
CCc1cc(-c2noc(-c3cc(C)nc(N(CC)CC)c3)n2)cc(C)c1OC[C@@H](O)CNC(=O)CO					70%		72 h							62%
CCc1cc(-c2noc(-c3cnc(OC4CCCC4)c(C)c3)n2)cc(C)c1OC[C@@H](O)CNC(=O)CO	85%		0.7 nM	140 nM	85%	76%	24 h	0.02	1140 nM	16 h	510 nM	1.4	960 nM	
CCc1cc(-c2noc(-c3cc(OC)cc(C4CCCC4)n3)n2)cc(C)c1OC[C@@H](O)CNC(=O)CO	61%		0.7 nM	800 nM	30%	58%	6 h	0				2.4		
CCc1cc(-c2noc(-c3cc(OC4CCCC4)cc(C)n3)n2)cc(C)c1OC[C@@H](O)CNC(=O)CO	36%		11 nM	1400 nM	-33%	50%	<3 h	0	1560 nM	< 3 h	< 9 nM	1.3	510 nM	
CCc1cc(-c2nc(-c3cc(C)c(CCC(=O)NCCO)c(CC)c3)no2)cnc1N(C)C(C)C												>200		
CCc1cc(-c2noc(-c3cnc(C4CCCC4)c(OC)c3)n2)cc(C)c1OC[C@@H](O)CNC(=O)CO	82%		0.3 nM	71 nM	84%	73%	24 h	0.15	2390 nM	11 h	970 nM	7.6	2950 nM	
CCc1cc(-c2noc(-c3cc(OC)cc(CC(C)C)n3)n2)cc(C)c1OC[C@@H](O)CNC(=O)CO	66%		1.5 nM	1400 nM	23%	58%	6 h							
CCc1cc(-c2noc(-c3cc(C(CC)CC)cc(OC)n3)n2)cc(C)c1OC[C@@H](O)CNC(=O)CO	50%		1.1 nM	180 nM	-10%	57%	<3 h		410 nM	4 h	12 nM		240 nM	
CCc1cc(-c2noc(-c3cnc(C)c(OC4CCCC4)c3)n2)cc(C)c1OC[C@@H](O)CNC(=O)CO			21 nM	38 nM										
CCc1cc(-c2noc(-c3ccc(C4CCCC4)c(OC)n3)n2)cc(C)c1OC[C@@H](O)CNC(=O)CO	78%		1.4 nM	920 nM	23%	70%	6 h	0.17	690 nM	6 h	61 nM	6.5	500 nM	
CCc1cc(-c2noc(-c3cc(OC)nc(C4CCCCC4)c3)n2)cc(C)c1OC[C@@H](O)CNC(=O)CO	58%	33%	7.3 nM	690 nM	72%	58%	24 h							
CCc1cc(-c2noc(-c3cc(OC)cc(C(CC)CC)n3)n2)cc(C)c1OC[C@@H](O)CNC(=O)CO			1.2 nM	520 nM										
CCc1cc(-c2nc(-c3cc(C)c(OC[C@@H](O)CO)c(CC)c3)no2)cnc1CC(C)C												1.6		
CCc1cc(-c2noc(-c3cc(OC)c(C4CCCC4)cn3)n2)cc(C)c1OC[C@@H](O)CNC(=O)CO	86%		0.6 nM	210 nM	60%	79%	6 h	0.02	2520 nM	4 h	71 nM	2.1	2020 nM	
CCc1cc(-c2nnc(-c3cc(C)nc(N(CC)CC)c3)o2)cc(C)c1OC[C@@H](O)CNC(=O)CO												>200		
CCc1cc(-c2noc(-c3cc(C4CCCC4)cc(OC)n3)n2)cc(C)c1OC[C@@H](O)CNC(=O)CO	75%		4.5 nM	1500 nM	-2%	63%	6 h	0.09	1790 nM	5 h	100 nM	2.1	1300 nM	
CCc1cc(-c2nc(-c3cc(C)c(OC[C@@H](O)CNC(=O)CO)c(CC)c3)no2)cc(OC2CCC2)n1	75%		1.1 nM	55 nM	79%	72%	168 h							
CCc1cc(-c2noc(-c3cc(C)nc(C(CC)CC)c3)n2)cc(C)c1OC[C@@H](O)CNC(=O)CO												1.7		
CCc1cc(-c2noc(-c3cnc(OC)c(C4CCCC4)c3)n2)cc(C)c1OC[C@@H](O)CNC(=O)CO			1.5 nM	17 nM										
